In ChEMBL document CHEMBL1148342, “Synthesis, X-ray crystal structures, stabilities, and in vitro cytotoxic activities of new heteroarylacrylonitriles” (J Med Chem, 2004) one finds Activity and IC50 data, which are given here for 13 molecules.

Test [1] relates to 5637. Briefly: Cytotoxic activity against human 5637 cell line at 20 uM expressed as percent growth value. Type of test: functional. The gist of the method:
(§1)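 Cells in RPMI-1640 with 10% FCS were seeded (1000 cells/well; KYSE-510 500, LCLC-103H 250), then exposed 24 h later for 96 h. Read-out was crystal violet staining of glutaraldehyde-fixed cells at OD 570 nm. Growth (%) = (OD treated − OD at drug addition)/(OD control − OD at drug addition) × 100.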

Test [2] deals with 5637. Briefly: Growth inhibition against human 5637 cell lines. It counts as functional, cell-based. Particulars: Homo sapiens. Summed up: (§2)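 Cells were grown in RPMI-1640 with 2 g/L NaHCO3 and 10% FCS at 37 °C in 5% CO2, seeded at 1000 cells/well, and dosed 24 h later at five geometric dilutions for 96 h of continuous exposure. Cells were then glutaraldehyde-fixed and stained with crystal violet, with OD read at 570 nm. IC50 was taken from the dose–response data.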

Test [3] concerns KYSE-70 cell line. Briefly: Cytotoxic activity against human KYSE-70 cell line at 20 uM expressed as percent growth value. It counts as functional. The gist of the method:
as §1

Test [4] has as its system LCLC-103H cell line. Briefly: Growth inhibition against human LCLC-103H cell lines. Particulars: Homo sapiens, LCLC-103H. Type of test: functional, cell-based. The gist of the method: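 LCLC-103H cells were grown in RPMI-1640 with 2 g/L NaHCO3 and 10% FCS (5% CO2, 37 °C) and plated at 250 cells/well. After 24 h, five geometric dilutions were applied continuously for 96 h. Fixation was with glutaraldehyde, followed by crystal violet staining and OD at 570 nm. IC50 came from the dose–response curves.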

In a further test the test system is RT-4. Briefly: Growth inhibition against human RT-4 cell lines. Particulars: Homo sapiens, RT-4. It counts as functional, cell-based. Summed up:
as §2

Test [5] has as its system SISO. Briefly: Cytotoxic activity against human SISO cell line at 20 uM. It counts as functional. Summed up: as §1
In another test the test system is TERT-RPE1. As to the kind of experiment: Compound was tested for growth inhibition against human h-TERTRPE1 cell lines. To be noted: Homo sapiens, RPE-1. It counts as functional, cell-based. The gist of the method:
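The noncancerous hTERT-immortalized epithelial line h-TERT-RPE1 was grown in DMEM/F-12 with 2 g/L NaHCO3 and 10% FCS (37 °C, 5% CO2) and seeded at 1000 cells/well. Substance was added 24 h later at five geometric dilutions for 96 h continuously. The read-out was crystal violet staining after glutaraldehyde fixation, OD 570 nm, with IC50 from dose–response.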

In a further test the test system is DAN-G. Briefly: Growth inhibition against human DAN-G cell lines. It counts as functional, cell-based. Particulars: Homo sapiens, DAN-G. The gist of the method: as §2
The subject of test [6] is KYSE-70 cell line. Briefly: Growth inhibition against human KYSE-70 cell lines. It counts as functional, cell-based. Particulars: Homo sapiens, KYSE-70. The gist of the method: as §2
In a further test the test system is MCF7. Briefly: Growth inhibition against human MCF-7 cell lines. Type of test: functional, cell-based. To be noted: Homo sapiens, MCF7. The gist of the method:
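MCF-7 was cultured in RPMI-1640 with 2 g/L NaHCO3, 10% FCS, 1 mM pyruvate, MEM salts and amino acids. Plating was 1000 cells/well, then after 24 h, 96 h of continuous exposure at five geometric dilutions. Crystal violet staining of glutaraldehyde-fixed cells was read at 570 nm, and IC50 was derived from the dose–response data.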

The subject of test [7] is SISO. Briefly: Growth inhibition against human SISO cell lines. Type of test: functional, cell-based. Particulars: Homo sapiens, SISO. The gist of the method: as §2
The test system of another test is KYSE-510. Briefly: Cytotoxic activity against human KYSE-510 cell line at 20 uM expressed as percent growth value. It counts as functional. The gist of the method:
as §1

In test [8] the test system is LCLC-103H cell line. As to the kind of experiment: Cytotoxic activity against human LCLC-103H cell line at 20 uM expressed as percent growth value. It counts as functional. Summed up: as §1
The test system of another test is RT-112. Briefly: Growth inhibition against human RT-112 cell lines. Type of test: functional, cell-based. Particulars: Homo sapiens, RT-112. The gist of the method:
as §2

Another test deals with YAPC. As to the kind of experiment: Compound was tested for growth inhibition against human YAPC cell lines. Type of test: functional, cell-based. To be noted: Homo sapiens, YAPC. Summed up:
as §2

A further test relates to KYSE-520 cell line. Briefly: Growth inhibition against human KYSE-520 cell lines. To be noted: Homo sapiens, KYSE-520. It counts as functional, cell-based. The gist of the method: as §2
The next test deals with KYSE-510 (human). Briefly: Growth inhibition against human KYSE-510 cell lines. Particulars: Homo sapiens, KYSE-510.

In the case of `O=[N+]([O-])c1ccc(/C=C/c2nc3ccccc3[nH]2)s1`, the Activity in the test with 5637 [1] was 0; in the test with KYSE-70 cell line [3] it was 0.7; with SISO [5] it was -1.8. In addition, the IC50 in the test with 5637 [2] is 270 nM; with LCLC-103H cell line [4], 560 nM; with RT-4, 890 nM; in the test with TERT-RPE1, 210 nM.
With `N#C/C(=C\c1cccc([N+](=O)[O-])c1)c1nc2ccccc2[nH]1`, the figures for the Activity in the test with 5637 [1], in the test on KYSE-70 cell line [3] and with SISO [5] were 14.4, 55.4 and 54.2, respectively. Besides, the IC50 is 15200 nM with 5637 [2]; 15800 nM in the test with DAN-G; 22500 nM with KYSE-70 cell line [6]; 16400 nM in the test with MCF7; 1130 nM with LCLC-103H cell line [4]; 7680 nM in the test on RT-4. The IC50 with SISO [7] came to 30900 nM.
Take `N#C/C(=C\c1cccs1)c1nc2ccccc2[nH]1`: the Activity with 5637 [1] was found to be 49.3; in the test with KYSE-70 cell line [3], 30.8; in the test on SISO [5] it was 82.4. Besides, the IC50 in the test on 5637 [2] amounted to 17800 nM; in the test on DAN-G, 15000 nM; with KYSE-70 cell line [6], 8780 nM; with MCF7, 11200 nM; in the test with LCLC-103H cell line [4], 2500 nM; with RT-4, 14600 nM. In the test with SISO [7], the IC50 worked out at 25900 nM.
As for `CN(C)c1ccc(/C=C(\C#N)c2nc3ccccc3[nH]2)cc1`, the Activity in the test on 5637 [1] is 61.1; with KYSE-70 cell line [3], 124.4; with SISO [5], 95.
As for `N#C/C(=C\c1ccc(OC(F)(F)F)cc1)c1nc2ccccc2[nH]1`, the Activity amounted to 66 in the test on 5637 [1], 96.7 in the test with KYSE-70 cell line [3] and 71.7 in the test with SISO [5].
The like results for `COc1ccc(/C=C(\C#N)c2nc3ccccc3[nH]2)cc1` were, in that order, 64.9, 75.8 and 72.1.
For the molecule `C/C(=C\c1ccc([N+](=O)[O-])s1)c1nc2ccccc2[nH]1`, the values for the Activity with 5637 [1], in the test with KYSE-70 cell line [3] and in the test on SISO [5] were 0.5, 2.4 and -1.3, respectively. For the same molecule, the IC50 in the test on 5637 [2] was 3650 nM; in the test with DAN-G it was 3730 nM; in the test with KYSE-70 cell line [6], 5110 nM; in the test with MCF7, 2970 nM; with LCLC-103H cell line [4], 440 nM; in the test with RT-4, 4670 nM. In addition, the IC50 in the test with SISO [7] turned out to be 3280 nM.
On to `N#C/C(=C\c1ccc(C(F)(F)F)cc1)c1nc2ccccc2[nH]1`, for which the figures for the Activity in the test with 5637 [1], in the test with KYSE-70 cell line [3] and in the test with SISO [5] were 34.4, 69.7 and 61.8, respectively. Also, the IC50 in the test on 5637 [2] was 12200 nM; in the test on DAN-G, 17600 nM; in the test with KYSE-70 cell line [6], 15600 nM; with MCF7 it was 9110 nM; with LCLC-103H cell line [4], 1600 nM; in the test on RT-4, 16300 nM. This molecule yielded an IC50 in the test on SISO [7] of 14000 nM.
In the case of `N#C/C(=C\c1ccco1)c1nc2ccccc2[nH]1`, the results for the Activity with 5637 [1], with KYSE-70 cell line [3] and in the test on SISO [5] were 86.1, 56.6 and 106.1, respectively.
For `N#C/C(=C\c1ccc([N+](=O)[O-])s1)c1n[nH]c(-c2ccccc2)n1`, the IC50 was 480 nM with 5637 [2]; 420 nM in the test on DAN-G; 350 nM in the test with KYSE-70 cell line [6]; 680 nM in the test with MCF7; 540 nM in the test on LCLC-103H cell line [4]; 830 nM in the test on RT-112. In addition, the IC50 with RT-4 came out at 1030 nM; in the test with SISO [7], 890 nM; in the test on TERT-RPE1 it was 420 nM; with YAPC it was 320 nM; in the test with KYSE-520 cell line, 570 nM; with KYSE-510 (human), 630 nM. The Activity in the test with KYSE-510 is reported as -21.7; in the test on LCLC-103H cell line [8], -6.5; in the test with SISO [5], -9.9.
Regarding `N#C/C(=C\c1ccc(C#N)cc1)c1nc2ccccc2[nH]1`, the Activity in the test on 5637 [1] is on record as 75.6; in the test on KYSE-70 cell line [3] it was 99.3; with SISO [5] it was 99.2.
The like results for `N#C/C(=C\c1ccc([N+](=O)[O-])cc1)c1nc2ccccc2[nH]1` were, in that order, 73.9, 88 and 99.2.
For the molecule `Cc1n[nH]c(/C(C#N)=C/c2ccc([N+](=O)[O-])s2)n1`, the IC50 in the test with 5637 [2] was 220 nM; with DAN-G, 570 nM; in the test on KYSE-70 cell line [6], 440 nM; in the test with MCF7, 380 nM; in the test with LCLC-103H cell line [4] it was 330 nM; in the test with RT-112, 670 nM. The IC50 in the test on RT-4 worked out at 900 nM; with SISO [7] it was 510 nM; with TERT-RPE1, 690 nM; in the test with YAPC, 410 nM; in the test on KYSE-520 cell line, 600 nM; in the test with KYSE-510 (human), 560 nM. For the same molecule, the Activity in the test with KYSE-510 is -21.3; with LCLC-103H cell line [8], -8.4; with SISO [5] it was -8.8.
